Results reported in ChEMBL document CHEMBL1821661, “Design, synthesis, and biological evaluation of pyrazolopyrimidine-sulfonamides as potent multiple-mitotic kinase (MMK) inhibitors (part I)” (Bioorg Med Chem Lett, 2011).

Experiments:
Aurora kinase A = target: T1, Aurora kinase A (Homo sapiens, UniProt O14965); assay: Inhibition of Aurora kinase A assessed as phosphorylation of Lats2 substrate at […] by FRET assay
T1 sequence (O14965 whole entry): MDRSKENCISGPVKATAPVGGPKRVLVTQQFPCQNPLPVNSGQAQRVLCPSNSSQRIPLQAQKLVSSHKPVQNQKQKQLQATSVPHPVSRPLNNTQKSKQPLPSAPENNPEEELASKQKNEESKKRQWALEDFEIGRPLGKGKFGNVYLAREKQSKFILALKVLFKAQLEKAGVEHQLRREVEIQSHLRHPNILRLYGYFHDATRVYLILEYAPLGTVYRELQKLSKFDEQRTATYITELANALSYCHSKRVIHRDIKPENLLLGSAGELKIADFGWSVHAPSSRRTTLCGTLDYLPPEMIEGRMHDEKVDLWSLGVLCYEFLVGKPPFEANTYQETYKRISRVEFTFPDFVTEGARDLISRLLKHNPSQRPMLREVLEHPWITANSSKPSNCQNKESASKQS

[1] = target: Cyclin-dependent kinase 1/cyclin B1 (Homo sapiens, UniProt P06493); assay: Inhibition of CDK1/Cyclin B assessed as phosphorylation of Z-lyte Peptide at […] by FRET assay; format: protein-complex assay
Outline: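 Z-lyte FRET kinase assay. Kinase was at 3 nM final with a coumarin/fluorescein-labelled synthetic peptide substrate and ATP. Development-step cleavage of non-phosphorylated peptide disrupts FRET. % phosphorylation was calculated from the coumarin:fluorescein emission ratio, read at 445–520 nm. EC50s were obtained by curve fitting.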

K562 = assay: Cell cycle arrest in human K562 cells assessed as accumulation of cells at G2/M phase after 24 hrs using propidium iodide by flow cytometry; format: functional, cell-based; settings: K562, 24 h, read-out: IC50
Outline: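 2 × 10⁴ K562 cells were exposed to varying compound concentrations for 24 h. Cells were stained with propidium iodide (50 µg/ml) in PBS containing 1% sodium citrate and 0.1% Triton X-100, and 5000 events were collected by flow cytometry. Cycle data were modelled by the Watson method. The minimum arrest concentration was taken where the G2:M peak ratio exceeded 1.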

HCT-116 [2] = assay: Cytotoxicity against human HCT116 cells assessed as growth inhibition at 0.01 to 10 uM after 5 days by MTS assay; format: functional, cell-based; settings: HCT-116, 120 h
[3] = Apparent permeability from apical to basolateral side of the human Caco2 cells after 2 hrs; format: ADME, cell-based; settings: Caco-2
Outline: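 Caco-2 cells, passage 25–50, were grown on transwell inserts. They were washed and pre-incubated 30 min at 37 °C in HBSS with 25 mM HEPES and 1% DMSO. Compound was added to the apical chamber and apical-to-basolateral transport was measured after 2 h at 37 °C with gentle shaking.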

[4] = Efflux ratio of permeability in human Caco2 cells; format: ADME, cell-based; settings: Caco-2
Outline: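 Caco-2 bidirectional transport, passage 25–50, in HBSS/25 mM HEPES/1% DMSO after a 30 min pre-incubation at 37 °C. Compound was dosed apically (A–B) or basolaterally (B–A) and incubated 2 h at 37 °C with gentle shaking.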

[5] = Hepatic blood flow in mouse liver microsomes assessed as compound remaining at 1.0 uM pre incubated for 5 mins at pH 7.4 by LC/MS/MS analysis; format: ADME, Microsome; settings: read-out: QH
Outline: (§1)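 Liver microsomes at 1 mg/mL protein in 50 mM potassium phosphate, pH 7.4, with 2.5 mM NADPH. Compound was used at 1.0 µM final and pre-incubated 5 min at 37 °C before NADPH started the reaction. Samples were taken at 0, 5 and 30 min, quenched in acetonitrile, and filtered. Results are expressed as %Q_h (hepatic blood flow).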

[6] = Hepatic blood flow in rat liver microsomes assessed as compound remaining at 1.0 uM pre incubated for 5 mins at pH 7.4 by LC/MS/MS analysis; format: ADME, Microsome; settings: read-out: QH; outline: as §1
[7] = Hepatic blood flow in human liver microsomes assessed as compound remaining at 1.0 uM pre incubated for 5 mins at pH 7.4 by LC/MS/MS analysis; format: ADME, Microsome; settings: read-out: QH; outline: as §1
Cytochrome P450 3A4 [8] = target: T2, Cytochrome P450 3A4 (Homo sapiens, UniProt P08684); assay: Inhibition of CYP3A4 using a fluorescent probe 7-benzyloxy-4(trifluoromethyl)-coumarin; format: ADME
Cytochrome P450 3A4 [9] = target: T2, Cytochrome P450 3A4; assay: Inhibition of CYP3A4 using a fluorescent probe 7-benzyloxyquinoline; format: ADME
Cytochrome P450 2C19 = Cytochrome P450 2C19 (Homo sapiens, UniProt P33261); assay: Inhibition of CYP2C19; format: ADME
Cytochrome P450 2C9 = Cytochrome P450 2C9 (Homo sapiens, UniProt P11712); assay: Inhibition of CYP2C9 using a fluorescent probe 7-methoxy-4-trifluoromethylcoumarin; format: ADME
Outline: (§2)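 Fluorescent-probe CYP inhibition assay. Probes: 7-methoxy-4-trifluoromethylcoumarin for 2C9; 3-[2-(N,N-diethyl-N-methylamino)ethyl]-7-methoxy-4-methylcoumarin for 2D6.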

Cytochrome P450 2D6 = Cytochrome P450 2D6 (Homo sapiens, UniProt P10635); assay: Inhibition of CYP2D6 using a fluorescent probe 3-[2-(N,N-diethyl-N-methylamino)ethyl]-7-methoxy-4methylcoumarin; format: ADME; outline: as §2
Cytochrome P450 1A2 = target: T3, Cytochrome P450 1A2 (Homo sapiens, UniProt P05177); assay: Inhibition of CYP1A2; format: ADME
T3 sequence (P05177 whole entry): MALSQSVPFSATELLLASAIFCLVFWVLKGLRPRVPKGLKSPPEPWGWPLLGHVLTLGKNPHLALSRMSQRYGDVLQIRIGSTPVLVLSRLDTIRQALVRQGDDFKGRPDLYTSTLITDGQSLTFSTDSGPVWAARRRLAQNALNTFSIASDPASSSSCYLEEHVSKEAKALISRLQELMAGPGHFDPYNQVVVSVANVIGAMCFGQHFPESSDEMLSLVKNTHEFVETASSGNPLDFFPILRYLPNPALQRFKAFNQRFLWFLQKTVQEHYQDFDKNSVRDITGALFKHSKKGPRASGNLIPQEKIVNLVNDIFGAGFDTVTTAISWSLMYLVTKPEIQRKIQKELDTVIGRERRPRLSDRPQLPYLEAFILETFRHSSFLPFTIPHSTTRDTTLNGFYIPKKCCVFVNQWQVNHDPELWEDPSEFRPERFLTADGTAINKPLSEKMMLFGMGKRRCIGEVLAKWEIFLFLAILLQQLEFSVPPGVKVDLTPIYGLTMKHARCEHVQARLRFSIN

hERG (KCNH2) = hERG (KCNH2) (Homo sapiens, UniProt Q12809); assay: Inhibition of human ERG up to 10 uM by patch clamp method
HCT-116 [10] = assay: Antitumor activity against human HCT116 cells xenografted in nu/nu mouse assessed as tumor growth inhibition at 15 to 30 mg/kg, ip for 21 days relative to control; format: functional; settings: dose mg/kg 15-30, route intraperitoneal
Mus musculus = assay: Toxicity in nu/nu mouse xenografted with human HCT116 cells assessed as change in body weight at 15 to 30 mg/kg, […]; format: organism-based, HCT-116; parameters: dose 15-30 mg/kg, route intraperitoneal; settings: in vivo, ip, 504 h

Chain of Cyclin-dependent kinase 1/cyclin B1 (P06493 whole entry): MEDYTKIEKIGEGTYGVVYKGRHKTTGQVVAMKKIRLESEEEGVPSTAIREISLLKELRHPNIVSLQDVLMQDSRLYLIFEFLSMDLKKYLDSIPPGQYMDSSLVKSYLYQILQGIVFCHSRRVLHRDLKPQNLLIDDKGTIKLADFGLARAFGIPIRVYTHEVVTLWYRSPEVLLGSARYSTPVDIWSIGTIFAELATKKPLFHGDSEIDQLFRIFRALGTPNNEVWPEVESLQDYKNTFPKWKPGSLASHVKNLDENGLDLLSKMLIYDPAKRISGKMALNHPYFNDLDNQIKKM
Chain of Cyclin-dependent kinase 1/cyclin B1 (P14635 whole entry, further chain): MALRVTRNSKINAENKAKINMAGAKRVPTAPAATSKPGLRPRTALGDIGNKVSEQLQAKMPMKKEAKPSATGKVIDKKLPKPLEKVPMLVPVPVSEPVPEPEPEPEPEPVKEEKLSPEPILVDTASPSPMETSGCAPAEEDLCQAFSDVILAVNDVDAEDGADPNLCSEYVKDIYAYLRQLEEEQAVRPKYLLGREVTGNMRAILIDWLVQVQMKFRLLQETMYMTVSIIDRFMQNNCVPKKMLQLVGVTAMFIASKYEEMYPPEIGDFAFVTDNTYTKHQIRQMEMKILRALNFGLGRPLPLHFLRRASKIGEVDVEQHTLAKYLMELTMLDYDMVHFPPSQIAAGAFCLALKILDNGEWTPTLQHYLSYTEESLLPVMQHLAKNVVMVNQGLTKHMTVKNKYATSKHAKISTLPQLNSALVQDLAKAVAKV
T2 sequence (P08684 whole entry): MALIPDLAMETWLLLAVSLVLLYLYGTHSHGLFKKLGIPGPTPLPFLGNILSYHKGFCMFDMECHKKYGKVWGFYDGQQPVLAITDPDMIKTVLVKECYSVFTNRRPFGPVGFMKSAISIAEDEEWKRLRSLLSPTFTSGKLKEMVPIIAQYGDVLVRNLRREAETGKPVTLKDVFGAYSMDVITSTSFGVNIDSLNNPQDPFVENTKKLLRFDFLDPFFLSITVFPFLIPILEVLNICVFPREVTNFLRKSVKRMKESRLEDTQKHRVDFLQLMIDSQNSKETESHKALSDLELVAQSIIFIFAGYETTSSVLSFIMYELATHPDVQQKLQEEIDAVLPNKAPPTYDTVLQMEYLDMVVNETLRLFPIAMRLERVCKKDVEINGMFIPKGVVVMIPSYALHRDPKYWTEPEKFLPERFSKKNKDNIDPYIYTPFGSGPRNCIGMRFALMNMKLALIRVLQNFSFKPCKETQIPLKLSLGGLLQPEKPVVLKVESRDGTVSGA
Chain of Cytochrome P450 2C9 (P11712 whole entry): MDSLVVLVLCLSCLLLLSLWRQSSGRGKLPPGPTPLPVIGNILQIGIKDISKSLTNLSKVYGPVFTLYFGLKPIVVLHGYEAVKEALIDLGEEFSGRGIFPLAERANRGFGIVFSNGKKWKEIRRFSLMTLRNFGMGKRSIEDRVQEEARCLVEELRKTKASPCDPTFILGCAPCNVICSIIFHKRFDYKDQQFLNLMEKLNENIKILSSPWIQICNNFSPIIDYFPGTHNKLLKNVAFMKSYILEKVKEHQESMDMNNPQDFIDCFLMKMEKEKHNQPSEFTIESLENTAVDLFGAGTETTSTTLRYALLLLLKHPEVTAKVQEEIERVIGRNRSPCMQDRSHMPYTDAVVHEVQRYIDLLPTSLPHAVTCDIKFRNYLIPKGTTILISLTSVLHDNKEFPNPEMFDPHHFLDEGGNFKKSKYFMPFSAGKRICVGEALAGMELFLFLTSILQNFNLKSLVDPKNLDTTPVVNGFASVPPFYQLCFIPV
Chain of hERG (KCNH2) (Q12809 whole entry): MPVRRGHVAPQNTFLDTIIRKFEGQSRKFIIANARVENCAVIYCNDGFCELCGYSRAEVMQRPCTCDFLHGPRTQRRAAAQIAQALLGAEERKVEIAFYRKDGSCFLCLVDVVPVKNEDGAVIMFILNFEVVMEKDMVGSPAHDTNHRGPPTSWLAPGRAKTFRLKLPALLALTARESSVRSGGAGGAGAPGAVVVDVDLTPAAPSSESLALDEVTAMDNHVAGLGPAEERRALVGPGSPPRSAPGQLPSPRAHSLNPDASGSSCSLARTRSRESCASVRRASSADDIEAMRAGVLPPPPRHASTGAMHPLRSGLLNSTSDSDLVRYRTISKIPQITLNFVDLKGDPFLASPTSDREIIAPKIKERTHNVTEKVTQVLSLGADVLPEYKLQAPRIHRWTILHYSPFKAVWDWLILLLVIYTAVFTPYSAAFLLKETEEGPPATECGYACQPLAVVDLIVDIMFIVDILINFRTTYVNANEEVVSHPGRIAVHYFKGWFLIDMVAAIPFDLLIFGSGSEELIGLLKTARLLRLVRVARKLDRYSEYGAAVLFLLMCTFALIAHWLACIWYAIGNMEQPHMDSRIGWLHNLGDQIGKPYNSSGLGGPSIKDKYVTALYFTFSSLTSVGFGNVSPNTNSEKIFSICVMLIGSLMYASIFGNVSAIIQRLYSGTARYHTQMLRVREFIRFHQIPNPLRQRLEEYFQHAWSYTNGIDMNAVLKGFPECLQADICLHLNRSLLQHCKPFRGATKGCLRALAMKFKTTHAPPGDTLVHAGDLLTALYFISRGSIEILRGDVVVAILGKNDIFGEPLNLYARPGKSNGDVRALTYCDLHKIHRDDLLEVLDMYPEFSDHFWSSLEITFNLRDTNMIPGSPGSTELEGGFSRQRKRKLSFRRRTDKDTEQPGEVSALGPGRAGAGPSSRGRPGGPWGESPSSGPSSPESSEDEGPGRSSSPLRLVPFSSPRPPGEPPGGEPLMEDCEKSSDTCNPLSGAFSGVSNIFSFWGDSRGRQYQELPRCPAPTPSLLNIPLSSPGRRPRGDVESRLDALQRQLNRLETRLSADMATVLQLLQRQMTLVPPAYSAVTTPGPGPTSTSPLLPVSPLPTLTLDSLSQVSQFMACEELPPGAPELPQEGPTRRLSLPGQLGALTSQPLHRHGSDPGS
Chain of Cytochrome P450 2C19 (P33261 whole entry): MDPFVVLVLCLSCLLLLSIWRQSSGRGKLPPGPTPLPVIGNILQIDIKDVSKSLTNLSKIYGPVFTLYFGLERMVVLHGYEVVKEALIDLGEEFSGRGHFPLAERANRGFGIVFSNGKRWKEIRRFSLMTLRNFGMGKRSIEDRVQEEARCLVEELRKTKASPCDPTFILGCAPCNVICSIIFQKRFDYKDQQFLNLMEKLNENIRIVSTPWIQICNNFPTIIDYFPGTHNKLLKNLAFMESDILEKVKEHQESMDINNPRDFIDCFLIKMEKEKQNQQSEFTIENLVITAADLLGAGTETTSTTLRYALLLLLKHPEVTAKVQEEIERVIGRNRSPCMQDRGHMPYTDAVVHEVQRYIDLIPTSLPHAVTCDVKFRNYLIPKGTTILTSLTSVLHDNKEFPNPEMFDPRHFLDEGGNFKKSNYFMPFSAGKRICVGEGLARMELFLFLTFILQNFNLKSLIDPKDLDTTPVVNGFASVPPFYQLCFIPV
Chain of Cytochrome P450 2D6 (P10635 whole entry): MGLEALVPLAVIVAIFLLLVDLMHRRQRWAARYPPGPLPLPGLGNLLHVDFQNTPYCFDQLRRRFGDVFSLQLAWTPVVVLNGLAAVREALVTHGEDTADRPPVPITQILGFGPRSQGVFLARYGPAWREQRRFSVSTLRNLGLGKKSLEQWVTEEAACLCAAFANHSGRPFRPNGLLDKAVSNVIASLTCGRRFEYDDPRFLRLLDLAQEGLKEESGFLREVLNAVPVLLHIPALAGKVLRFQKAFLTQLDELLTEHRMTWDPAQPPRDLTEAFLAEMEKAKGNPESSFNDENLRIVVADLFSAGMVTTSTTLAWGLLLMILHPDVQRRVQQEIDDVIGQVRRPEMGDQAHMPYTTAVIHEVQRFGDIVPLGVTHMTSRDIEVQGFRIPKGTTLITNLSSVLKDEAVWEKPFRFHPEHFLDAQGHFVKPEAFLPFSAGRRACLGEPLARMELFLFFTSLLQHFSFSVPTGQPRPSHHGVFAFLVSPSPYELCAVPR

Structure (SMILES) | IC50 (Aurora kinase A) [nM] | IC50 [1] [nM] | Minimum G2/M arrest concentration (K562) [nM] | IC50 (HCT-116 [2]) [nM] | also measured
CS(=O)(=O)N(CCCO)c1ccc(Nc2ncc3cnn(C4CCCCCC4)c3n2)cc1 | 6 | 6 | 100 | 78 | 
CS(=O)(=O)N(Cc1ccncc1)c1ccc(Nc2ncc3cnn(C4CCCCCC4)c3n2)cc1 | 30 | 23 | 300 | 250 | 
CS(=O)(=O)Nc1ccc(Nc2ncc3cnn(C4CCCCCC4)c3n2)cn1 |  | 7 | 300 | 210 | Papp A→B at 2 h [3]: 20.1 ×10⁻⁶ cm/s; efflux ratio [4]: 1.5; hepatic extraction ratio at 5 min, 1 µM [5]: 0.33; hepatic extraction ratio at 5 min, 1 µM [6]: 0.3; hepatic extraction ratio at 5 min, 1 µM [7]: 0.39; IC50 (Cytochrome P450 3A4 [8]): > 10000 nM; IC50 (Cytochrome P450 3A4 [9]): > 10000 nM; IC50 (Cytochrome P450 2C19): > 10000 nM; IC50 (Cytochrome P450 2C9): > 10000 nM; IC50 (Cytochrome P450 2D6): > 10000 nM; IC50 (Cytochrome P450 1A2): > 10000 nM; inhibition at up to 10 uM (hERG (KCNH2)): 6.5%
CS(=O)(=O)N(CCN1CCCC1)c1ccc(Nc2ncc3cnn(C4CCCCCC4)c3n2)cn1 | 350 | 10 | 1000 | 125 | 
CN(C)CCN(c1ccc(Nc2ncc3cnn(C4CCCCCC4)c3n2)cn1)S(C)(=O)=O | 260 | 10 | 300 | 220 | 
CS(=O)(=O)N(CCN)c1ccc(Nc2ncc3cnn(C4CCCCCC4)c3n2)cn1 |  | 3 | 300 | 119 | 
CS(=O)(=O)N(Cc1ccncc1)c1ccc(Nc2ncc3cnn(C4CCCCCC4)c3n2)cn1 | 95 | 13 | 300 | 320 | 

The next lines start with results.

IC50 (Aurora kinase A) [nM] | IC50 [1] [nM] | Structure (SMILES) | Minimum G2/M arrest concentration (K562) [nM] | IC50 (HCT-116 [2]) [nM] | also measured
13 | 5 | CS(=O)(=O)N(CCO)c1ccc(Nc2ncc3cnn(C4CCCCCC4)c3n2)cc1 | 30 | 77 | 
14 | 23 | CS(=O)(=O)N(CCN1CCOCC1)c1ccc(Nc2ncc3cnn(C4CCCCCC4)c3n2)cc1 | 100 | 160 | Papp A→B at 2 h [3]: 26.5 ×10⁻⁶ cm/s; efflux ratio [4]: 1.1; hepatic extraction ratio at 5 min, 1 µM [5]: 0.96; hepatic extraction ratio at 5 min, 1 µM [6]: 0.94; hepatic extraction ratio at 5 min, 1 µM [7]: 0.95; IC50 (Cytochrome P450 3A4 [8]): 40 nM; IC50 (Cytochrome P450 3A4 [9]): 40 nM; IC50 (Cytochrome P450 2C19): 30 nM; IC50 (Cytochrome P450 2C9): 1 nM; IC50 (Cytochrome P450 2D6): > 10000 nM; IC50 (Cytochrome P450 1A2): > 10000 nM; inhibition at up to 10 uM (hERG (KCNH2)): 40%; growth inhibition (GI) (HCT-116 [10]): 50%; Activity (Mus musculus): Non-toxic
 | 5 | CS(=O)(=O)N(CCCN1CCOCC1)c1ccc(Nc2ncc3cnn(C4CCCCCC4)c3n2)cc1 | 100 | 170 | 
5 | 90 | CC(C)N(c1ccc(Nc2ncc3cnn(C4CCCCCC4)c3n2)cc1)S(C)(=O)=O | 300 | 240 | 
20 | 5 | CS(=O)(=O)N(CCN)c1ccc(Nc2ncc3cnn(C4CCCCCC4)c3n2)cc1 | 100 | 60 | 
9 | 6 | CS(=O)(=O)N(CCCN1CCCCC1)c1ccc(Nc2ncc3cnn(C4CCCCCC4)c3n2)cc1 | 100 | 92 | 
150 | 31 | CS(=O)(=O)N(CCN1CCOCC1)c1ccc(Nc2ncc3cnn(C4CCCCCC4)c3n2)cn1 | 2000 | 500 | 
110 | 4 | CS(=O)(=O)N(CCO)c1ccc(Nc2ncc3cnn(C4CCCCCC4)c3n2)cn1 | 300 | 145 | 
> 10000 | > 10000 | CS(=O)(=O)N(c1ccc(Nc2ncc3cnn(C4CCCCCC4)c3n2)nc1)S(C)(=O)=O | > 3000 |  | 
